Measurements reported in article PMC4203514 (Autophagy, 2014).
“Also recorded” adds a separate entry of the source. Like-named read-outs stand apart in the source and are kept apart here.

Tests used:
Format in all cases: in vivo, human
[1] = system: peripheral blood mononuclear cells; experiment: PK-PD CART analysis of HCQ peak concentration versus AV accumulation in PBMC
How it was run: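 Exploratory classification and regression trees analysis used 26 patients with complete PK and PD data. The target was change in PBMC AV count from baseline to 2 wk. Predictors were Cmin, Cmax and AUC, taken from model-simulated individual blood profiles. The PK-PD relationship was also examined after 4 wk of combined therapy. The Cmax threshold was tested by Kruskal-Wallis (medians) and Kolmogorov-Smirnov two-sample tests.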

[2] = system: patients with advanced solid tumors
How it was run: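 Open-label single-institution 3 + 3 escalation of the oral test compound only, starting at 200 mg daily, split twice daily about 12 h apart above 200 mg, up to 1200 mg. A 14 d monotherapy run-in preceded an oral alkylating agent at 150 mg/m2 daily for 7 of 14 d, in 28 d cycles. DLT was any at least possibly related grade ≥ 3 event in the first 6 wk. MTD was ≤ 1/6 patients with DLT.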

[3] = system: peripheral blood mononuclear cells; experiment: Autophagic vacuole; conditions: after 2 wk run-in of HCQ; baseline 2.19
[4] = system: patients with advanced solid tumors; experiment: Treatment-related adverse events by grade
How it was run: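 Patients who took at least one dose of the oral test compound, given with a dose-intense oral alkylating agent, were evaluable for toxicity. Adverse events were graded by NCI Common Toxicity Criteria v3.0, and haematological toxicities were attributed to the alkylating agent. Complete blood counts were done weekly for the first 6 wk and biweekly thereafter. Treatment ran in 28 d cycles.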

CCN(CCO)CCCC(C)Nc1ccnc2cc(Cl)ccc12 (centres unmarked) [HCQ, hydroxychloroquine]
Threshold HCQ Cmax that correlated with AV accumulation (CART) ([1]; after 2 wk of single agent HCQ, 26 patients): 1554 ng/mL | Threshold HCQ Cmax for AV change (CART) ([1]; baseline to 4 wk of combined therapy (TMZ + HCQ), 21 patients): 856 ng/mL | Median AV change from baseline to 2 wk ([1]; patients with Cmax above 1554 ng/mL (n = 18), IQR -0.45, 1.37): 0.89 | Median AV change from baseline to 2 wk ([1]; patients with Cmax below 1554 ng/mL (n = 8), IQR −1.35, 0.03): −0.21 | Maximum tolerated dose (MTD) ([2]; HCQ up to 1200 mg/d combined with dose-intense TMZ 150 mg/m^2 daily for 7/14 d): No maximal tolerated dose; also recorded: not reached | Recommended phase II dose (RPTD) ([2]; combined with dose-intense TMZ, dose level 5): 600 mg twice daily | Dose-limiting toxicity ([2]; dose level 1 (HCQ 200 mg/day), three patients): no dose-limiting toxicity (DLT) was observed | Dose-limiting toxicity ([2]; dose level 2 (HCQ 400 mg/day)): no DLT observed | Serious adverse event ([2]; dose level 3 (HCQ 400 mg twice daily), patient on sotalol, within 8 d, attributed to dehydration and not to the study drug): third-degree heart block | Dose-limiting toxicity ([2]; dose level 4 (HCQ 1000 mg/day), none in 3 additional patients): one grade 3 rash | Dose-limiting toxicity ([2]; dose level 5 (HCQ 1200 mg/d), first cycle, none in expanded cohort): one patient experienced grade 3 nausea and vomiting | Mean AV count per cell in PBMC [3]: 2.45 | Abdominal fullness G1/G2 ([4]; All patients, HCQ with TMZ): 2 (6) No. (%) | Abdominal pain G1/G2 ([4]; All patients, HCQ with TMZ): 2 (6) No. (%) | Anemia G1/G2 ([4]; All patients, HCQ with TMZ): 1 (3) No. (%) | Anemia G3/G4 ([4]; All patients, HCQ with TMZ): 1 (3) No. (%) | Anorexia G1/G2 ([4]; All patients, HCQ with TMZ): 13 (35) No. (%) | Bradycardia G1/G2 ([4]; All patients, HCQ with TMZ): 2 (6) No. (%) | Constipation G1/G2 ([4]; All patients, HCQ with TMZ): 8 (22) No. (%) | Diarrhea G1/G2 ([4]; All patients, HCQ with TMZ): 9 (24) No. (%) | Dizziness G1/G2 ([4]; All patients, HCQ with TMZ): 2 (6) No. (%) | Dyspepsia G1/G2 ([4]; All patients, HCQ with TMZ): 2 (6) No. (%) | Headaches G1/G2 ([4]; All patients, HCQ with TMZ): 3 (8) No. (%) | Hypotension G1/G2 ([4]; All patients, HCQ with TMZ): 3 (8) No. (%) | Leukopenia G3/G4 ([4]; All patients, HCQ with TMZ): 1 (3) No. (%) | Lymphopenia G1/G2 ([4]; All patients, HCQ with TMZ): 5 (14) No. (%) | Lymphopenia G3/G4 ([4]; All patients, HCQ with TMZ): 5 No. (%) | Myalgias G1/G2 ([4]; All patients, HCQ with TMZ): 2 (6) No. (%) | Nausea G1/G2 ([4]; All patients, HCQ with TMZ): 24 (65) No. (%) | Nausea G3/G4 ([4]; All patients, HCQ with TMZ): 1 (3) No. (%) | Neutropenia G3/G4 ([4]; All patients, HCQ with TMZ): 2 (6) No. (%) | Pruritus G1/G2 ([4]; All patients, HCQ with TMZ): 4 (12) No. (%) | Rash G1/G2 ([4]; All patients, HCQ with TMZ): 3 (8) No. (%) | Rash G3/G4 ([4]; All patients, HCQ with TMZ): 1 (3) No. (%) | Taste change G1/G2 ([4]; All patients, HCQ with TMZ): 2 (6) No. (%) | Thrombocytopenia G1/G2 ([4]; All patients, HCQ with TMZ): 5 (14) No. (%) | Thrombocytopenia G3/G4 ([4]; All patients, HCQ with TMZ): 2 (6) No. (%) | Vomiting G3/G4 ([4]; All patients, HCQ with TMZ): 1 (3) No. (%) | Abdominal fullness G1/G2 ([4]; HCQ 200 mg (n = 3) with TMZ): 1 (33) No. (%) | Anorexia G1/G2 ([4]; HCQ 200 mg (n = 3) with TMZ): 1 (33) No. (%) | Constipation G1/G2 ([4]; HCQ 200 mg (n = 3) with TMZ): 1 (33) No. (%) | Fatigue G1/G2 ([4]; HCQ 200 mg (n = 3) with TMZ): 1 (33) No. (%) | Lymphopenia G1/G2 ([4]; HCQ 200 mg (n = 3) with TMZ): 1 (33) No. (%) | Lymphopenia G3/G4 ([4]; HCQ 200 mg (n = 3) with TMZ): 1 (33) No. (%) | Nausea G1/G2 ([4]; HCQ 200 mg (n = 3) with TMZ): 1 (33) No. (%) | Vomiting G1/G2 ([4]; HCQ 200 mg (n = 3) with TMZ): 1 (33) No. (%) | Abdominal fullness G1/G2 ([4]; HCQ 400 mg (n = 4) with TMZ): 1 (25) No. (%) | Anorexia G1/G2 ([4]; HCQ 400 mg (n = 4) with TMZ): 1 (25) No. (%) | Diarrhea G1/G2 ([4]; HCQ 400 mg (n = 4) with TMZ): 1 (25) No. (%) | Fatigue G1/G2 ([4]; HCQ 400 mg (n = 4) with TMZ): 2 (50) No. (%) | Hypotension G1/G2 ([4]; HCQ 400 mg (n = 4) with TMZ): 1 (25) No. (%) | Lymphopenia G3/G4 ([4]; HCQ 400 mg (n = 4) with TMZ): 2 (50) No. (%) | Myalgias G1/G2 ([4]; HCQ 400 mg (n = 4) with TMZ): 1 (25) No. (%) | Nausea G1/G2 ([4]; HCQ 400 mg (n = 4) with TMZ): 4 (100) No. (%) | Thrombocytopenia G1/G2 ([4]; HCQ 400 mg (n = 4) with TMZ): 1 (25) No. (%) | Vomiting G1/G2 ([4]; HCQ 400 mg (n = 4) with TMZ): 3 (75) No. (%) | Anorexia G1/G2 ([4]; HCQ 800 mg (n = 15) with TMZ): 5 (33) No. (%) | Constipation G1/G2 ([4]; HCQ 800 mg (n = 15) with TMZ): 4 (27) No. (%) | Diarrhea G1/G2 ([4]; HCQ 800 mg (n = 15) with TMZ): 2 (13) No. (%)
